From ChEMBL document CHEMBL1811814, “Synthesis and evaluation of indole, pyrazole, chromone and pyrimidine based conjugates for tumor growth inhibitory activities--development of highly efficacious cytotoxic agents” (Eur J Med Chem, 2010)

How the values were obtained:
Type in all cases: functional
Parameters in all cases: scale not given: the % may be the effect or the level left
RXF 393 = assay: Growth inhibition of human RXF393 cells assessed tumor cell growth at 10^-5 M
How it was run: (§1)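 NCI 60-human-tumor-cell-line panel screen. Each compound was tested at a single concentration of 10^-5 M, and percent growth of tumor cells was recorded for each cell line. Growth inhibition was expressed from these percent-growth values.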

SNB-75 = assay: Growth inhibition of human SNB75 cells assessed tumor cell growth at 10^-5 M
How it was run: (§2)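 Single-dose screen at 10^-5 M across the 60 human tumor cell line panel, run to NCI standards. The value is the percent growth of each cell line in the presence of compound. Compounds active at this dose moved on to five-concentration testing (10^-4 to 10^-8 M).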

DU-145 = assay: Growth inhibition of human DU145 cells assessed tumor cell growth at 10^-5 M; how it was run: as §1
SF-268 = assay: Growth inhibition of human SF268 cells assessed tumor cell growth at 10^-5 M; how it was run: as §1
K562 = assay: Growth inhibition of human K562 cells assessed tumor cell growth at 10^-5 M; how it was run: as §1
OVCAR-4 = assay: Growth inhibition of human OVCAR4 cells assessed tumor cell growth at 10^-5 M; how it was run: as §1
MDA-MB-231 = assay: Growth inhibition of human MDA-MB-231 cells assessed tumor cell growth at 10^-5 M; how it was run: as §1
CAKI-1 = assay: Growth inhibition of human Caki1 cells assessed tumor cell growth at 10^-5 M; how it was run: as §1
ACHN = assay: Growth inhibition of human ACHN cells assessed tumor cell growth at 10^-5 M; how it was run: as §1
IGROV-1 = assay: Growth inhibition of human IGROV1 cells assessed tumor cell growth at 10^-5 M; how it was run: as §1
HCC 2998 = assay: Growth inhibition of human HCC2998 cells assessed tumor cell growth at 10^-5 M; how it was run: as §1
OVCAR-3 = assay: Growth inhibition of human OVCAR3 cells assessed tumor cell growth at 10^-5 M; how it was run: as §1
HOP-62 = assay: Growth inhibition of human HOP62 cells assessed tumor cell growth at 10^-5 M; how it was run: as §1
HOP-92 = assay: Growth inhibition of human HOP92 cells assessed tumor cell growth at 10^-5 M; how it was run: as §1
UO-31 = assay: Growth inhibition of human UO31 cells assessed tumor cell growth at 10^-5 M; how it was run: as §2
SR = assay: Growth inhibition of human SR cells assessed tumor cell growth at 10^-5 M; how it was run: as §2
SW-620 = assay: Growth inhibition of human SW620 cells assessed tumor cell growth at 10^-5 M; how it was run: as §2
NCI-H322M = assay: Growth inhibition of human NCI-H322M cells assessed tumor cell growth at 10^-5 M; how it was run: as §1
KM12 = assay: Growth inhibition of human KM12 cells assessed tumor cell growth at 10^-5 M; how it was run: as §1
CCRF-CEM = assay: Growth inhibition of human CCRF-CEM cells assessed tumor cell growth at 10^-5 M; how it was run: as §1
A549 = assay: Growth inhibition of human A549 cells assessed tumor cell growth at 10^-5 M; how it was run: as §1
HCT-116 = assay: Growth inhibition of human HCT116 cells assessed tumor cell growth at 10^-5 M; how it was run: as §1
NCI-H226 = assay: Growth inhibition of human NCI-H226 cells assessed tumor cell growth at 10^-5 M; how it was run: as §1
OVCAR-5 = assay: Growth inhibition of human OVCAR5 cells assessed tumor cell growth at 10^-5 M; how it was run: as §1
UACC-62 = assay: Growth inhibition of human UACC62 cells assessed tumor cell growth at 10^-5 M; how it was run: as §2
M14 = assay: Growth inhibition of human M14 cells assessed tumor cell growth at 10^-5 M; how it was run: as §1
EKVX = assay: Growth inhibition of human EKVX cells assessed tumor cell growth at 10^-5 M; how it was run: as §1
MOLT-4 = assay: Growth inhibition of human MOLT4 cells assessed tumor cell growth at 10^-5 M; how it was run: as §1
HT-29 = assay: Growth inhibition of human HT-29 cells assessed tumor cell growth at 10^-5 M; how it was run: as §1
[1] = Growth inhibition of human […] cells assessed tumor cell growth at 10^-5 M; how it was run: as §1
BT-549 = assay: Growth inhibition of human BT549 cells assessed tumor cell growth at 10^-5 M; how it was run: as §1
MDA-MB-468 = assay: Growth inhibition of human MDA-MB-468 cells assessed tumor cell growth at 10^-5 M; how it was run: as §1
UACC-257 = assay: Growth inhibition of human UACC257 cells assessed tumor cell growth at 10^-5 M; how it was run: as §2
HL-60(TB) = assay: Growth inhibition of human HL-60(TB) cells assessed tumor cell growth at 10^-5 M
How it was run: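 HL-60(TB), part of the 60-line panel, tested at a single concentration of 10^-5 M. The read-out is percent tumor cell growth relative to untreated growth.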

[2] = Growth inhibition of human Hs 578T cells assessed tumor cell growth at 10^-5 M; how it was run: as §1
NCI/ADR-RES = assay: Growth inhibition of human NCI/ADR-RES cells assessed tumor cell growth at 10^-5 M; how it was run: as §1
A498 = assay: Growth inhibition of human A498 cells assessed tumor cell growth at 10^-5 M; how it was run: as §1
MDA-MB-435 = assay: Growth inhibition of human MDA-MB-435 cells assessed tumor cell growth at 10^-5 M; how it was run: as §1
Malme-3M = assay: Growth inhibition of human MALME-3M cells assessed tumor cell growth at 10^-5 M; how it was run: as §1
U-251 = assay: Growth inhibition of human U251 cells assessed tumor cell growth at 10^-5 M; how it was run: as §2
OVCAR-8 = assay: Growth inhibition of human OVCAR8 cells assessed tumor cell growth at 10^-5 M; how it was run: as §1
786-0 = assay: Growth inhibition of human 786-0 cells assessed tumor cell growth at 10^-5 M; how it was run: as §1
HCT-15 = assay: Growth inhibition of human HCT15 cells assessed tumor cell growth at 10^-5 M; how it was run: as §1
LOX IMVI = assay: Growth inhibition of human LOXIMVI cells assessed tumor cell growth at 10^-5 M; how it was run: as §1
SK-MEL-28 = assay: Growth inhibition of human SK-MEL-28 cells assessed tumor cell growth at 10^-5 M; how it was run: as §1
NCI-H23 = assay: Growth inhibition of human NCI-H23 cells assessed tumor cell growth at 10^-5 M; how it was run: as §1
PC-3 = assay: Growth inhibition of human PC3 cells assessed tumor cell growth at 10^-5 M; how it was run: as §1
SK-MEL-2 = assay: Growth inhibition of human SK-MEL-2 cells assessed tumor cell growth at 10^-5 M; how it was run: as §1
SN12C = assay: Growth inhibition of human SN12C cells assessed tumor cell growth at 10^-5 M; how it was run: as §1
SF-295 = assay: Growth inhibition of human SF295 cells assessed tumor cell growth at 10^-5 M; how it was run: as §1
NCI-H460 = assay: Growth inhibition of human NCI-H460 cells assessed tumor cell growth at 10^-5 M; how it was run: as §1
SNB-19 = assay: Growth inhibition of human SNB19 cells assessed tumor cell growth at 10^-5 M; how it was run: as §2
SK-MEL-5 = assay: Growth inhibition of human SK-MEL-5 cells assessed tumor cell growth at 10^-5 M; how it was run: as §1
SK-OV-3 = assay: Growth inhibition of human SKOV3 cells assessed tumor cell growth at 10^-5 M; how it was run: as §1
COLO 205 = assay: Growth inhibition of human COLO205 cells assessed tumor cell growth at 10^-5 M; how it was run: as §1
T47D = assay: Growth inhibition of human T47D cells assessed tumor cell growth at 10^-5 M; how it was run: as §2
MCF7 = assay: Growth inhibition of human MCF7 cells assessed tumor cell growth at 10^-5 M; how it was run: as §1
SF-539 = assay: Growth inhibition of human SF539 cells assessed tumor cell growth at 10^-5 M; how it was run: as §1

SMILES: CN1C(=O)C(=Cc2coc3ccccc3c2=O)C(=O)N(C)C1=O
- Activity (RXF 393): 91.99%
- Activity (SNB-75): 85.44%
- Activity (DU-145): 106.58%
- Activity (SF-268): 98.13%
- Activity (K562): 105.28%
- Activity (OVCAR-4): 97.92%
- Activity (MDA-MB-231): 96.45%
- Activity (CAKI-1): 105.77%
- Activity (ACHN): 93.31%
- Activity (IGROV-1): 95.15%
- Activity (HCC 2998): 99.12%
- Activity (OVCAR-3): 103.79%
- Activity (HOP-62): 84.39%
- Activity (HOP-92): 87.53%
- Activity (UO-31): 67.73%
- Activity (SR): 72.89%
- Activity (SW-620): 102.73%
- Activity (NCI-H322M): 115.86%
- Activity (KM12): 109.04%
- Activity (CCRF-CEM): 97.29%
- Activity (A549): 104.96%
- Activity (HCT-116): 85.46%
- Activity (NCI-H226): 87.83%
- Activity (OVCAR-5): 92.09%
- Activity (UACC-62): 87.77%
- Activity (M14): 90.53%
- Activity (EKVX): 98.76%
- Activity (MOLT-4): 81.25%
- Activity (HT-29): 112.32%
- Activity [1]: 62.63%
- Activity (BT-549): 87.93%
- Activity (MDA-MB-468): 104.25%
- Activity (UACC-257): 94.47%
- Activity (HL-60(TB)): 92.68%
- Activity [2]: 96.44%
- Activity (NCI/ADR-RES): 85.24%
- Activity (A498): 120.85%
- Activity (MDA-MB-435): 104.58%
- Activity (Malme-3M): 137.21%
- Activity (U-251): 93.36%
- Activity (OVCAR-8): 86.75%
- Activity (786-0): 95.26%
- Activity (HCT-15): 82.74%
- Activity (LOX IMVI): 89.46%
- Activity (SK-MEL-28): 108.31%
- Activity (NCI-H23): 84.27%
- Activity (PC-3): 94.7%
- Activity (SK-MEL-2): 95.42%
- Activity (SN12C): 88.79%

SMILES: CC1=NN(c2cccc(Cl)c2)C(=O)/C1=C\c1coc2ccccc2c1=O
- Activity (RXF 393): 96.69%
- Activity (SNB-75): 94.9%
- Activity (SF-295): 127.24%
- Activity (DU-145): 115.23%
- Activity (SF-268): 101.34%
- Activity (K562): 109.12%
- Activity (OVCAR-4): 99.9%
- Activity (MDA-MB-231): 98.59%
- Activity (CAKI-1): 96.64%
- Activity (ACHN): 96.23%
- Activity (IGROV-1): 105.92%
- Activity (HCC 2998): 94.86%
- Activity (OVCAR-3): 123.01%
- Activity (NCI-H460): 112.85%
- Activity (HOP-62): 110.49%
- Activity (HOP-92): 91.19%
- Activity (UO-31): 82.13%
- Activity (SR): 96.27%
- Activity (SW-620): 98.74%
- Activity (NCI-H322M): 121.02%
- Activity (SNB-19): 102.59%
- Activity (KM12): 113.31%
- Activity (CCRF-CEM): 97.52%
- Activity (A549): 102.67%
- Activity (HCT-116): 106.06%
- Activity (SK-MEL-5): 109.62%
- Activity (NCI-H226): 93.17%
- Activity (OVCAR-5): 93.56%
- Activity (UACC-62): 92.44%
- Activity (M14): 63.48%
- Activity (EKVX): 110.36%
- Activity (MOLT-4): 102.14%
- Activity (HT-29): 114.92%
- Activity [1]: 72.35%
- Activity (BT-549): 98.21%
- Activity (MDA-MB-468): 106.03%
- Activity (UACC-257): 98.36%
- Activity (SK-OV-3): 103.95%
- Activity (COLO 205): 138.42%
- Activity (HL-60(TB)): 106.16%
- Activity [2]: 96.45%
- Activity (NCI/ADR-RES): 87.3%
- Activity (A498): 114.05%
- Activity (MDA-MB-435): 110.64%
- Activity (T47D): 92.99%
- Activity (Malme-3M): 107.7%
- Activity (U-251): 97.41%
- Activity (OVCAR-8): 99.11%
- Activity (786-0): 77.33%
- Activity (MCF7): 86.4%
- Activity (HCT-15): 92.73%
- Activity (LOX IMVI): 92.97%
- Activity (SK-MEL-28): 109.94%
- Activity (NCI-H23): 88.35%
- Activity (SF-539): 95.06%
- Activity (PC-3): 108.19%
- Activity (SK-MEL-2): 96.49%
- Activity (SN12C): 100.25%
